Assay results taken from article PMC2814311 (Journal of biological inorganic chemistry : JBIC : a …, 2009).

Key:
[1] = tested on: breast cancer DCIS cells; assay: Cell proliferation assay; type: cell-based, human; settings: for toxicity of compound alone: DCIS cells, compound without copper, 24 h, MTT
Procedure, shortened: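 DCIS human breast cancer cells were kept in DMEM/F12 with 5% horse serum, bicarbonate, 10 mM HEPES and antibiotics at 37 °C, 5% CO2. They were grown to 70–80% confluency, then given test compound alone or premixed with CuCl2 at various concentrations for 24 h at 37 °C. Medium was removed before the MTT read-out. Viability is expressed as percent of DMSO-treated cells (mean±SD, n=4).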

[2] = Cu-ligand binding by UV-vis titration; type: physicochemical; settings: UV-vis titration with CuCl2 in methanol; 0.1 mM compound
[3] = tested on: MCF10dcis.com (DCIS) cells; assay: Copper accumulation in breast cancer cells measured by ICP-OES; type: cell-based, human; settings: for difference in ability to accumulate cellular copper versus inactive analogs: 10 μM CuCl2 mixtures, 1 h (8-OHQ vs 2, 3) or 8 hrs (CQ vs 5, 6); for increase of intracellular copper level: compound-copper mixture
[4] = Caco-2 permeability assay; type: in vitro ADME; settings: human; for efflux ratio at 2 h, 50 μmol/L: Caco-2, pH 7.4; for Papp at 2 h, 50 μmol/L: 2 hrs at 37°C
Procedure, shortened: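 Caco-2 cells were grown in MEM with 20% FBS at 37 °C and 5% CO2. They were seeded on transwell inserts at 0.165×10^5 cells/insert and cultured 21 days in 10% FBS MEM, with monolayer integrity checked by TEER. Monolayers were washed in HBSS/HEPES (10 mM, pH 7.4). Test compound (50 μmol/L) was added apically or basolaterally and incubated 2 h at 37 °C. The receiver side was quantified by UPLC/MS. Papp = dQ/dt×1/AC0, and efflux ratio = B→A/A→B.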

[5] = Parallel artificial membrane permeability assay; type: in vitro ADME; settings: PAMPA
Procedure, shortened: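 Test compound was supplied as a 10 mM DMSO stock and diluted 200-fold in pH 7.4 buffer. It was placed in the donor wells under an artificial lipid membrane filter plate holding pH 7.4 acceptor sink buffer. Plates were incubated 0.5 h at room temperature, with each well magnetically stirred. Donor and acceptor concentrations were measured by UV plate spectrometry in an automated workflow.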

[6] = Caco-2, pH 7.4, CaCo2 Papp A/B, apical to basolateral
[7] = Caco-2, pH 7.4, Caco2 Papp B/A, basolateral to apical

| SMILES | toxicity of compound alone [1] | toxicity of compound alone ([1]; listed as 8-OHQ) | formation of copper complex [2] | difference in ability to accumulate cellular copper versus inactive analogs [3] | increase of intracellular copper level [3] | efflux ratio at 2 h, 50 μmol/L [4] | Papp at 2 h, 50 μmol/L [4, 6] [×10⁻⁶ cm/s] | Papp at 2 h, 50 μmol/L [4, 7] [×10⁻⁶ cm/s] | Papp at 0.5 hr, 50 µM [5] [×10⁻⁶ cm/s] | toxicity of compound alone ([1]; listed as CQ) | anti-proliferative effect of synthesized copper complex ([1]; unpublished work of the authors) |
| --- | --- | --- | --- | --- | --- | --- | --- | --- | --- | --- | --- |
| Oc1cccc2cccnc12 [Compound 1, 8-hydroxyquinoline, reference compound] | some toxicity | much less or no toxicity | bind to copper and form complexes | at least 100 fold | 135 fold | 0.8 | 38 ± 14.8 | 29 ± 1.1 | 21.3 ± 1.6 | – | – |
| COc1ccc(Cl)c2cccnc12 [Compound 6, 5-chloro-8-methoxyquinoline] | – | – | could not form complexes with copper | – | did not change the accumulation of intracellular copper | 0.7 | 60.4 ± 2.4 | 41.3 ± 2.7 | 30.8 ± 4.9 | – | – |
| COc1c(I)cc(Cl)c2cccnc12 [Compound 5, 5-chloro-7-iodo-8-methoxyquinoline] | – | – | could not form complexes with copper | – | did not change the accumulation of intracellular copper | 0.6 | 21.5 ± 3.1 | 12.5 ± 1.6 | 77.9 ± 5.4 | – | – |
| Oc1c(I)cc(Cl)c2cccnc12 [Compound 4, 5-chloro-7-iodo-8-hydroxyquinoline, reference compound] | some toxicity | – | bind to copper and form complexes | 40–50 fold | – | 0.7 | 47.3 ± 6.1 | 31.5 ± 2.2 | 33.4 ± 3.1 | much less or no toxicity | – |
| [Cu+2].[O-]c1cccc2cccnc12.[O-]c1cccc2cccnc12 [Cu [8-OHQ]2] | – | – | – | – | – | – | – | – | – | – | comparable to their copper mixtures |
| COc1cccc2cccnc12 [Compound 2, 8-methoxyquinoline] | – | – | could not form complexes with copper | – | did not change the accumulation of intracellular copper | 0.6 | 48.3 ± 2.6 | 29.9 ± 0.7 | 68.2 ± 10.9 | – | – |
| CCOc1cccc2cccnc12 [Compound 3, 8-ethoxyquinoline] | – | – | could not form complexes with copper | – | did not change the accumulation of intracellular copper | 0.5 | 20.7 ± 14.6 | 9.4 ± 2.5 | 72.6 ± 24.8 | – | – |
